Laboratory results taken from ChEMBL document CHEMBL3259743, “Highly-selective 4-(1,2,3-triazole)-based P450c17a 17,20-lyase inhibitors” (Bioorg Med Chem Lett, 2014).

Columns and labels:
[1] = target: T1, Steroid 17-alpha-hydroxylase/17,20 lyase (Homo sapiens, UniProt P05093); assay: Selectivity ratio of IC50 for human recombinant CYP17 hydroxylase activity to IC50 for human recombinant CYP17 lyase activity
T1 sequence (P05093 whole entry): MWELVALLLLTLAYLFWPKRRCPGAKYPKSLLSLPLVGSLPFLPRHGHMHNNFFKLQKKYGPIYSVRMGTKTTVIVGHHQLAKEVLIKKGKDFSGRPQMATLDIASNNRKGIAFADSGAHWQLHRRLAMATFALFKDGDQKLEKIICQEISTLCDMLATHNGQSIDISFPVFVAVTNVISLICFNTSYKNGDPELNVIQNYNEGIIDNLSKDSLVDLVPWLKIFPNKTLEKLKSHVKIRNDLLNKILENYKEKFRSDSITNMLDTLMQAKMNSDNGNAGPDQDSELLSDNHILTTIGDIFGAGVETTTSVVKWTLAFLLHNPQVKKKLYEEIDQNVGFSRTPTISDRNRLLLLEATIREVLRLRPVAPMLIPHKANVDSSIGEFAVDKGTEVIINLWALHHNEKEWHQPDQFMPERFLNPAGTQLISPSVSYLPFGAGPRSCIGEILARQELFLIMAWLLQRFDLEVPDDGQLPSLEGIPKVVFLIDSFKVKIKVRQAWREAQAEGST
Outline: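 Lyase selectivity expressed as human hydroxylase IC50 divided by human lyase IC50. Both values come from recombinant human CYP17 in a yeast microsome system, with products analysed by HPLC/MS/MS and 4-parameter logistic fitting.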

[2] = test system: CYP3A4 versus CYP17 lyase; assay: Selectivity ratio of IC50 for human hepatocyte microsome CYP3A4 to IC50 for human recombinant CYP17 lyase activity; format: ADME, cell-based; conditions: read-out: Ratio IC50
Outline: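 Ratio of human CYP3A4 IC50 (pooled human hepatocyte microsomes) to human CYP17 lyase IC50 (recombinant enzyme, yeast microsomes). Both IC50 values from HPLC/MS/MS product analysis with a 4-parameter logistic fit.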

Cytochrome P450 3A4 = Cytochrome P450 3A4 (Homo sapiens, UniProt P08684); assay: Inhibition of human hepatocyte microsome CYP3A4 using testosterone as substrate by HPLC/MS/MS method; format: ADME
Chain of Cytochrome P450 3A4 (P08684 whole entry): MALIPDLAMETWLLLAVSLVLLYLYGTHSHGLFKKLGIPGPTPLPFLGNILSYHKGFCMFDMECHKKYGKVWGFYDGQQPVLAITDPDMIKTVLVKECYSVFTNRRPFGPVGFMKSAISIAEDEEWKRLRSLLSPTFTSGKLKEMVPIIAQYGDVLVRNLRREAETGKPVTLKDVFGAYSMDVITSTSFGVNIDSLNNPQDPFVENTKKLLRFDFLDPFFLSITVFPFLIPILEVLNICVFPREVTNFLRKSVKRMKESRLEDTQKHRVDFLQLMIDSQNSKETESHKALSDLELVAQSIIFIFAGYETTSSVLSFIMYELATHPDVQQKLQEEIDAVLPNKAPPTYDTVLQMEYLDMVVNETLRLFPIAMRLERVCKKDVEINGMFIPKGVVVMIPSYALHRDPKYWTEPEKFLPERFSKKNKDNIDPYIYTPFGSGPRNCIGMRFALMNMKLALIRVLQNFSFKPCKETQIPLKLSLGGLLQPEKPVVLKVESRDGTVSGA
Outline: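 Pooled human hepatocyte microsome preparation with an NADPH-regenerating system. Product analysed by HPLC/MS/MS. IC50 from a 4-parameter logistic fit of the dose-response data.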

[3] = target: T1, Steroid 17-alpha-hydroxylase/17,20 lyase; assay: Inhibition of human recombinant CYP17 hydroxylase activity by HPLC/MS/MS method
Outline: (§1)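 Recombinant human CYP17 expressed in a yeast microsome system, run with an NADPH-regenerating system. Hydroxylase and lyase products analysed by HPLC/MS/MS. IC50 from a 4-parameter logistic fit of the dose-response data.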

[4] = target: T1, Steroid 17-alpha-hydroxylase/17,20 lyase; assay: Inhibition of human recombinant CYP17 lyase activity using 17alpha-hydroxypregnenolone as substrate by HPLC/MS/MS method; outline: as §1
[5] = target: T2, Steroid 17-alpha-hydroxylase/17,20 lyase (Rattus norvegicus, UniProt P11715); assay: Inhibition of rat testicular microsome CYP17 lyase activity using 17alpha-hydroxypregnenolone as substrate by HPLC/MS/MS method
T2 sequence (P11715 whole entry): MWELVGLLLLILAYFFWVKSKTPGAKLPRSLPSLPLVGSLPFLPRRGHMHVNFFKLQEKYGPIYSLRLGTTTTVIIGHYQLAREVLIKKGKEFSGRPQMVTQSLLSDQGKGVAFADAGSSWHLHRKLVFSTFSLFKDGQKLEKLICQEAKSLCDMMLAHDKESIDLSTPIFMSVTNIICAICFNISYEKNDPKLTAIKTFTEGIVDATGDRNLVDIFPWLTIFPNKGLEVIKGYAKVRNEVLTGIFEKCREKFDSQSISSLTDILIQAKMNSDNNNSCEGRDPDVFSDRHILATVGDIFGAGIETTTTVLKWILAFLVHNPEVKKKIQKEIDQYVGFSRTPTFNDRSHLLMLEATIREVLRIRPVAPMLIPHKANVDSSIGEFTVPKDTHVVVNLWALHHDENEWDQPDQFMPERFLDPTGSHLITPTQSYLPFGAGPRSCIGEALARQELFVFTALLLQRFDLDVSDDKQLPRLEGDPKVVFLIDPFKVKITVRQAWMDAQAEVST
Outline: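 Rat testicular microsome preparation with an NADPH-regenerating system. Product analysed by HPLC/MS/MS. IC50 taken from a 4-parameter logistic fit of the dose-response data.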

[6] = test system: CYP3A4 versus CYP17 lyase; assay: Selectivity ratio of IC50 for human hepatocyte microsome CYP3A4 to IC50 for rat testicular microsome CYP17 lyase activity
[7] = Metabolic stability in human liver microsomes assessed as compound remaining after 60 mins; format: ADME; conditions: read-out: Stability
Outline: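 Incubation in human liver microsomes for 60 min. Read-out is the percentage of parent compound remaining.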

[8] = target: T2, Steroid 17-alpha-hydroxylase/17,20 lyase; assay: Inhibition of rat testicular microsome CYP17 hydroxylase activity by HPLC/MS/MS method
Outline: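 Rat testicular microsomal preparation as the enzyme source, with an NADPH-regenerating system. Reaction product was analysed by HPLC/MS/MS. IC50 was derived from a 4-parameter logistic fit of the dose-response data.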

Hamster [9] = assay: Inhibition of CYP17 in gonadally-intact hamster assessed as testosterone level in serum at 50 mg/kg, po after 2 hrs by LC/MS/MS analysis (reference value: 1.98 +/- 0.057 ng/mL); format: functional, Cricetinae
Hamster [10] = assay: Inhibition of CYP17 in gonadally-intact hamster assessed as progesterone level in serum at 50 mg/kg, po after 2 hrs by LC/MS/MS analysis (reference value: 1.02 +/- 0.05 ng/mL); format: functional, Cricetinae

Structure (SMILES)	Ratio IC50 [1]	selectivity ratio [2]	IC50 (Cytochrome P450 3A4) [nM]	IC50 [3] [nM]	IC50 [4] [nM]	IC50 [5] [nM]	other results
CC(C)C(O)(c1ccc2cc(-c3cccs3)ccc2c1)c1c[nH]nn1 (racemic)	< 3	< 20	81000	13000	> 4000	–	–
COc1cc2ccc(C(O)(c3cc[nH]n3)C(C)C)cc2cc1OC (racemic)	–	–	1800	–	–	1600	–
COc1cc2ccc(C(O)(c3cn[nH]c3)C(C)C)cc2cc1OC (racemic)	–	–	27000	–	–	430	–
COc1cc2ccc(C(O)(c3c[nH]nn3)C(C)C)cc2cc1OC (racemic)	13	320	57000	2300	180	–	selectivity ratio [6]: 317; remaining at 1 h [7]: 29%
COc1cc2ccc(C(O)(c3nc[nH]n3)C(C)C)cc2cc1OC (racemic)	–	–	100000	–	–	7100	–
COc1cc2ccc(C(O)(c3cncs3)C(C)C)cc2cc1OC (racemic)	–	–	770	–	–	–	–
COc1cc2ccc(C(O)(c3cnco3)C(C)C)cc2cc1OC (racemic)	–	–	6500	–	–	86	–
COc1cc2ccc(C(O)(c3cccnc3)C(C)C)cc2cc1OC (racemic)	–	–	9400	–	–	4200	–
COc1cc2ccc(C(O)(c3ccncc3)C(C)C)cc2cc1OC (racemic)	–	–	4500	–	–	60	–
COc1cc2ccc(C(O)(c3ccncn3)C(C)C)cc2cc1OC (racemic)	–	–	18000	–	–	–	–
COc1cc2ccc(C(O)(c3c[nH]cn3)C(C)C)cc2cc1OC (racemic)	4.4	32	1600	220	50	29	IC50 [8]: 140 nM; Activity (Hamster [9]): 0.3 ng/mL; Activity (Hamster [10]): 3.9 ng/mL
CC(C)C(O)(c1ccc2cc(OC(F)F)c(OC(F)F)cc2c1)c1c[nH]nn1 (racemic)	–	–	–	690	170	–	remaining at 1 h [7]: 54%
CC(C)C(O)(c1ccc2cc(OCC(F)(F)F)c(OCC(F)(F)F)cc2c1)c1c[nH]nn1 (racemic)	12	80	25000	3700	310	–	–
CC(C)C(O)(c1ccc2cc(-c3cnco3)ccc2c1)c1c[nH]nn1 (racemic)	14	110	102000	13000	940	–	–
CC(C)C(O)(c1ccc2cc(OC(F)F)ccc2c1)c1c[nH]nn1 (racemic)	0.22	42	14000	74	330	–	–
CC(C)C(O)(c1ccc2cc(OCC(F)(F)F)ccc2c1)c1c[nH]nn1 (racemic)	1.8	≥ 340	≥ 195000	1000	570	–	–
CC(=O)O[C@H]1CC[C@@]2(C)C(=CC[C@@H]3[C@@H]2CC[C@]2(C)C(c4cccnc4)=CC[C@@H]32)C1 [ABIRATERONE ACETATE]	–	–	–	–	–	–	Activity (Hamster [9]): 0.3 ng/mL; Activity (Hamster [10]): 2.1 ng/mL
CC(C)[C@](O)(c1ccc2cc(OC(F)F)c(OC(F)F)cc2c1)c1c[nH]nn1 [SEVITERONEL]	–	–	–	–	–	–	Activity (Hamster [9]): 0.37 ng/mL; Activity (Hamster [10]): 1.2 ng/mL
